For assay [1], the system named is Proteasome. As to the kind of experiment: Inhibition of proteasome in human S68 cells assessed as K-score by measuring ALDHbr cells by LSR2 cytometer. To be noted: condition breast cancer. The gist of the method:
(§1)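 Breast cancer lines exposed continuously for 72 h in adherent culture to a range of doses centred on the MTS-derived IC50 (72 h MTS, absorbance 540 nm). ALDHbr fraction measured by ALDEFLUOR flow cytometry (LSR2) with DEAB control. K-score = linear regression coefficient between untreated condition and the log10 dose at which ALDHbr proportion changes by 50% versus control.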

Assay [2] concerns Proteasome. In words: Inhibition of proteasome in human MDA-MB-436 cells assessed as K-score by measuring ALDHbr cells by LSR2 cytometer. To be noted: condition breast cancer. The gist of the method:
as §1

In assay [3] the test system is Proteasome. In words: Inhibition of proteasome in human SUM159 cells assessed as K-score by measuring ALDHbr cells by LSR2 cytometer. To be noted: condition breast cancer. In short, it runs like this: as §1
Assay [4] deals with Proteasome. As to the kind of experiment: Inhibition of proteasome in human SUM149 cells assessed as K-score by measuring ALDHbr cells by LSR2 cytometer. To be noted: condition breast cancer. The gist of the method:
as §1

In assay [5] the test system is Proteasome. In words: Inhibition of proteasome in human BrCa-MZ-01 cells assessed as K-score by measuring ALDHbr cells by LSR2 cytometer. To be noted: condition breast cancer. The gist of the method:
as §1

The target of assay [6] is T1, Double-stranded RNA-specific editase 1 (Homo sapiens) (UniProt P78563).
T1 sequence (whole entry): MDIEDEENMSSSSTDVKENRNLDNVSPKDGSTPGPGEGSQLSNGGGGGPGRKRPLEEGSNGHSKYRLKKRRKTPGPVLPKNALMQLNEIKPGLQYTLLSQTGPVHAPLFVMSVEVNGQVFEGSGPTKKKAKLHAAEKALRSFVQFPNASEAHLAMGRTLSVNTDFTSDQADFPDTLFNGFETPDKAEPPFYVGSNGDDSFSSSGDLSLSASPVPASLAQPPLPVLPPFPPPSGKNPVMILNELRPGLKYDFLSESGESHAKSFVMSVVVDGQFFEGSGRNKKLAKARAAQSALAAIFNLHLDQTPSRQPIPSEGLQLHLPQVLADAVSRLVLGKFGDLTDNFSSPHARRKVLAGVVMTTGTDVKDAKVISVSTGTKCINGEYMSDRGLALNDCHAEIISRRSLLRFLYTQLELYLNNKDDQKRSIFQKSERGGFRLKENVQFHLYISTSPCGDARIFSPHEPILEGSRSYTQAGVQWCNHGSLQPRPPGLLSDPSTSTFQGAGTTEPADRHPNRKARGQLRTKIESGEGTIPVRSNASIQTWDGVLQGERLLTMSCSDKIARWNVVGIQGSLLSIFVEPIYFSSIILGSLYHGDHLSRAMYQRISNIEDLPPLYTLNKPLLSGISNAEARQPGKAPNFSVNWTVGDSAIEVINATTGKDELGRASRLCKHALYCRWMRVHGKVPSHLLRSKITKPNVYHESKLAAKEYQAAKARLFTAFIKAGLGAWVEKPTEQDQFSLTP
As to the kind of experiment: Inhibition of ADARB1 in human SUM159 cells assessed as K-score by measuring ALDHbr cells by LSR2 cytometer. It counts as cell-based. In short, it runs like this:
as §1

For assay [7], the target named is T1, Double-stranded RNA-specific editase 1 (Homo sapiens). In words: Inhibition of ADARB1 in human MDA-MB-436 cells assessed as K-score by measuring ALDHbr cells by LSR2 cytometer. It counts as cell-based. The gist of the method:
as §1

Assay [8] has the same target. As to the kind of experiment: Inhibition of ADARB1 in human S68 cells assessed as K-score by measuring ALDHbr cells by LSR2 cytometer. It counts as cell-based. The gist of the method: as §1
Assay [9] has the same target. In words: Inhibition of ADARB1 in human SUM149 cells assessed as K-score by measuring ALDHbr cells by LSR2 cytometer. In kind it is cell-based. In short, it runs like this:
as §1

Assay [10] shares this target. In words: Inhibition of ADARB1 in human BrCa-MZ-01cells assessed as K-score by measuring ALDHbr cells by LSR2 cytometer. In kind it is cell-based. In short, it runs like this: as §1
Assay [11] concerns the target Histone acetyltransferase p300 (Homo sapiens) (UniProt Q09472). In words: Inhibition of EP300 in human SUM149 cells assessed as K-score by measuring ALDHbr cells by LSR2 cytometer. It counts as cell-based. The gist of the method: as §1
The target is the same in assay [12]. As to the kind of experiment: Inhibition of EP300 in human MDA-MB-436 cells assessed as K-score by measuring ALDHbr cells by LSR2 cytometer. In kind it is cell-based. In short, it runs like this: as §1
For assay [13] the target is unchanged. In words: Inhibition of EP300 in human S68 cells assessed as K-score by measuring ALDHbr cells by LSR2 cytometer. It counts as cell-based. In short, it runs like this:
as §1

Assay [14] shares this target. In words: Inhibition of EP300 in human BrCa-MZ-01 cells assessed as K-score by measuring ALDHbr cells by LSR2 cytometer. In kind it is cell-based. The gist of the method: as §1
Assay [15] has the same target. As to the kind of experiment: Inhibition of EP300 in human SUM159 cells assessed as K-score by measuring ALDHbr cells by LSR2 cytometer. In kind it is cell-based. In short, it runs like this: as §1
In assay [16] the target is T2, Splicing factor 3B subunit 2 (Homo sapiens) (UniProt Q13435).
T2 sequence (whole entry): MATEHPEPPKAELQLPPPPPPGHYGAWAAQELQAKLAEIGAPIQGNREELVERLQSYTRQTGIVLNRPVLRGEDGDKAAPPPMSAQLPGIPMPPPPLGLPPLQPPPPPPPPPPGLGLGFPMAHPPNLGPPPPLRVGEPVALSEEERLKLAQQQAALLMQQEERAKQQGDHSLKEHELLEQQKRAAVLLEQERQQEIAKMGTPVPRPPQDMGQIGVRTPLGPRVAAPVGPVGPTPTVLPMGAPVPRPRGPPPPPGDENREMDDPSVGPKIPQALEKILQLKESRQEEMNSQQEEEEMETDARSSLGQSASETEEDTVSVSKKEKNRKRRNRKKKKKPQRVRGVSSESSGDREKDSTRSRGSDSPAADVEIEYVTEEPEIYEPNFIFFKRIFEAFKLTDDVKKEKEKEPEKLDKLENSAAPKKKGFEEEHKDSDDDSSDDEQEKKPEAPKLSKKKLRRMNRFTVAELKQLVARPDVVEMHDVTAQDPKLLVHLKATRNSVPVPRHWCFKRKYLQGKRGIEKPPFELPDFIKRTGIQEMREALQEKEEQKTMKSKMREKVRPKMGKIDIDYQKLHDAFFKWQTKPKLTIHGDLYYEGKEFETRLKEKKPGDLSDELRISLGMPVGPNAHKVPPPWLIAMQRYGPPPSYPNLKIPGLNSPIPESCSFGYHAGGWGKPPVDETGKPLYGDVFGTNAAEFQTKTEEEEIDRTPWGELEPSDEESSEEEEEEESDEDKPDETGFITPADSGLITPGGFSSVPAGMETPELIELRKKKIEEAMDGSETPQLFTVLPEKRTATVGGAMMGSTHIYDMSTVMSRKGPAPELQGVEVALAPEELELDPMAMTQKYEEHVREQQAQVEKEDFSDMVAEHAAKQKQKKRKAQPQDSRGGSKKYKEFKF
As to the kind of experiment: Inhibition of SF3B2 in human MDA-MB-436 cells assessed as K-score by measuring ALDHbr cells by LSR2 cytometer. In kind it is cell-based. The gist of the method:
(§2)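 Cell lines exposed for 72 h in adherent culture to a range of concentrations centred on the MTS-derived IC50. ALDHbr proportion measured by ALDEFLUOR flow cytometry (LSR2). K-score is the linear regression coefficient, on log10-transformed doses, between the untreated condition and the dose predicted to give a 50% decrease or increase in ALDHbr proportion versus control.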

Assay [17] addresses T2, Splicing factor 3B subunit 2 (Homo sapiens). As to the kind of experiment: Inhibition of SF3B2 in human SUM149 cells assessed as K-score by measuring ALDHbr cells by LSR2 cytometer. It counts as cell-based. In short, it runs like this:
as §2

The target is the same in assay [18]. As to the kind of experiment: Inhibition of SF3B2 in human SUM159 cells assessed as K-score by measuring ALDHbr cells by LSR2 cytometer. In kind it is cell-based. In short, it runs like this:
as §2

Assay [19] shares this target. As to the kind of experiment: Inhibition of SF3B2 in human S68 cells assessed as K-score by measuring ALDHbr cells by LSR2 cytometer. In kind it is cell-based. The gist of the method: as §2
For assay [20] the target is unchanged. As to the kind of experiment: Inhibition of SF3B2 in human BrCa-MZ-01 cells assessed as K-score by measuring ALDHbr cells by LSR2 cytometer. It counts as cell-based. The gist of the method: as §2

This note sets out measurements from ChEMBL document CHEMBL5712908, “A genome-wide RNAi screen reveals essential therapeutic targets of breast cancer stem cells” (2019).

The structures appear in SMILES notation.

Chain of Histone acetyltransferase p300 (Homo sapiens) (Q09472 whole entry): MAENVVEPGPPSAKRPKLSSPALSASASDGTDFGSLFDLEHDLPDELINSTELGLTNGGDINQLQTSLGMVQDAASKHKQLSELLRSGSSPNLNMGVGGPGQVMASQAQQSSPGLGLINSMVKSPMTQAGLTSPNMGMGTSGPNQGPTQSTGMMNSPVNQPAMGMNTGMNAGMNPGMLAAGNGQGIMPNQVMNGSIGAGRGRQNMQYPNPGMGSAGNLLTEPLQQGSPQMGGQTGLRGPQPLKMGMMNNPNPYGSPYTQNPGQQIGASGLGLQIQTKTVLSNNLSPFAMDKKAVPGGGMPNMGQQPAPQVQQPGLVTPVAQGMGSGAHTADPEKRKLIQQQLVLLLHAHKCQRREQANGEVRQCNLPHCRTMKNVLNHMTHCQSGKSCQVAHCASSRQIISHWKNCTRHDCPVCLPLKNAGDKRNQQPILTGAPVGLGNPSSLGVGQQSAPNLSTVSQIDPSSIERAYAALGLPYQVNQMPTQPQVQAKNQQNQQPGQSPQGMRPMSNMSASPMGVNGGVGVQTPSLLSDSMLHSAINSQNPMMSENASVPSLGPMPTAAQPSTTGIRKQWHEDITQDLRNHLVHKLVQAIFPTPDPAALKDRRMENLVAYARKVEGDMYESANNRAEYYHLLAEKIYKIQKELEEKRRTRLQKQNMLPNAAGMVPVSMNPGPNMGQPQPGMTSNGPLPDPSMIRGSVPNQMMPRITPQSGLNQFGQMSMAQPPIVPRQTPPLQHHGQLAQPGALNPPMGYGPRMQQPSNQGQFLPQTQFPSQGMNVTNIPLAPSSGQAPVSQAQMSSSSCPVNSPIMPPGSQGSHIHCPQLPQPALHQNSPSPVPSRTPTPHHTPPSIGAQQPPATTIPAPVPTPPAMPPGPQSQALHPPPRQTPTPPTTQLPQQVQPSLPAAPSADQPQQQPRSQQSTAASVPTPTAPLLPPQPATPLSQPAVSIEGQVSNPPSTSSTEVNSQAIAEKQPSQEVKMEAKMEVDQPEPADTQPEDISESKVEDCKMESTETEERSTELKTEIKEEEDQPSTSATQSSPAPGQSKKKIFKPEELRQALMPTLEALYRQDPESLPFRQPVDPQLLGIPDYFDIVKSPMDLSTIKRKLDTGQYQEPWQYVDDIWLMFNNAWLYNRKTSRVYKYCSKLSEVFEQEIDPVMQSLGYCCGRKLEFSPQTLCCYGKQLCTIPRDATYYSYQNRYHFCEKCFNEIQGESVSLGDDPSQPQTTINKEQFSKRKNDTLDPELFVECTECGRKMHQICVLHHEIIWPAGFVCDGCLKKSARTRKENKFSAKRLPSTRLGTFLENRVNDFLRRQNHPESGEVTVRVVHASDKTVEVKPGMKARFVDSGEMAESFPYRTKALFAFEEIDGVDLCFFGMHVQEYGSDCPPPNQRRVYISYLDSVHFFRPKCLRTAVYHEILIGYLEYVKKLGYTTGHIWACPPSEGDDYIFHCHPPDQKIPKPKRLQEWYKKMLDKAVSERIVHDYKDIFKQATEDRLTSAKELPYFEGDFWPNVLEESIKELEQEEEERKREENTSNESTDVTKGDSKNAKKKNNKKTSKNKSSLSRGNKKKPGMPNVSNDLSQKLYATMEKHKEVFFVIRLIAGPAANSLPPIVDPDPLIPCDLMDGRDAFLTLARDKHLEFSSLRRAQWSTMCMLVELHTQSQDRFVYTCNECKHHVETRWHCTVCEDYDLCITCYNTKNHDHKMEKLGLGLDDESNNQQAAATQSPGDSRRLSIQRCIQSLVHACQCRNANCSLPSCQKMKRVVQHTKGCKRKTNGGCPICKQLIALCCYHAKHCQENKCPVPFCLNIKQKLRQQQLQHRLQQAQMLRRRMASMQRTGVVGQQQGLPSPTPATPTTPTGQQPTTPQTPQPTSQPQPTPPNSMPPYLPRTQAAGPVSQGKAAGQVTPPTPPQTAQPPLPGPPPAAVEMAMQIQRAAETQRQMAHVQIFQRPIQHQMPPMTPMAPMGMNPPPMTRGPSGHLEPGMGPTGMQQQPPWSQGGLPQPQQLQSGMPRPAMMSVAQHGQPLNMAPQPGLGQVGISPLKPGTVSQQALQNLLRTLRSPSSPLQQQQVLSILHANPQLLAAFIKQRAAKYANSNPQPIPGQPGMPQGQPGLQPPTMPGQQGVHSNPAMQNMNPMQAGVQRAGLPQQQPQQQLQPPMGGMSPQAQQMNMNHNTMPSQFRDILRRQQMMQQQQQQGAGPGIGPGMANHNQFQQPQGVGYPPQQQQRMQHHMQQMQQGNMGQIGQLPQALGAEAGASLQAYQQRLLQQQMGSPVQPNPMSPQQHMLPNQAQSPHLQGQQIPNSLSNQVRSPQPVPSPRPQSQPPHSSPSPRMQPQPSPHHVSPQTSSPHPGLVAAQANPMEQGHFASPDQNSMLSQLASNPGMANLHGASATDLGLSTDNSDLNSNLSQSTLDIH

With `CC(C)C[C@H](NC(=O)[C@H](CCc1ccccc1)NC(=O)CN1CCOCC1)C(=O)N[C@@H](Cc1ccccc1)C(=O)N[C@@H](CC(C)C)C(=O)[C@@]1(C)CO1` [CARFILZOMIB], the Activity in [1] is recorded as -0.09; in assay [2] it was -0.08; in assay [3] it was 0.01; in [4] it was -0.03; in assay [5], -0.08.

Turning to `Nc1ncnc2c1nnn2[C@@H]1O[C@H](CO)[C@@H](O)[C@H]1O`, the Activity in assay [6] was -0.11; in assay [7] it was -0.02; in assay [8], -0.01; in [9], 0.12; in [10], -0.01.

Consider `COc1ccc(CCc2nc3cc(-c4c(C)noc4C)ccc3n2C[C@H](C)N2CCOCC2)cc1Cl`, for which the Activity in assay [11] is 0.1; in [12], -0.04; in assay [13], 0.08; in assay [14], -0.01; in assay [15], -0.02.

As to `CO[C@]1(C)C[C@@]2(CO2)[C@H](O)[C@@H](/C=C/C(C)=C/C[C@@H]2O[C@H](C)[C@H](NC(=O)/C=C\[C@H](C)OC(C)=O)C[C@@H]2C)O1`, the Activity in assay [16] was -0.15; in assay [17] it was -0.19; in [18], 0.25; in assay [19], -0.16; in assay [20] it was 0.05.

Regarding `CC(C)C[C@H](NC(=O)[C@H](Cc1ccccc1)NC(=O)c1cnccn1)B(O)O` [BORTEZOMIB], the Activity in [1] is -0.14; in assay [2] it was -0.06; in assay [3], 0.07; in assay [4], -0.11; in assay [5], -0.07.
